The text below walks through data of ChEMBL document CHEMBL4390674, “Defining Structure-Functional Selectivity Relationships (SFSR) for a Class of Non-Catechol Dopamine D1 Receptor Agonists” (J Med Chem, 2019).

In experiment [1] the target is T1, D(1A) dopamine receptor (Homo sapiens, UniProt P21728). The experiment in a line: Agonist activity at recombinant C-terminal RLuc8-fused human D1 receptor expressed in HEK29T cells co-expressing N-terminal Venus-tagged beta-arrestin2 assessed as increase in beta-arrestin2 recruitment at 10^-4M measured after 15 mins in presence of coelenterazine H by BRET assay relative to dopamine. The format is cell-based. (In general: Recruitment of arrestin is a read-out of receptor activation apart from second messengers.)

For experiment [2], the target named is T1, D(1A) dopamine receptor. The experiment in a line: Agonist activity at recombinant human D1 receptor expressed in HEK29T cells assessed as induction of stimulatory G-protein-mediated cAMP accumulation measured after 15 mins by Glosensor-based FLIPR assay relative to dopamine. The format is functional, cell-based. In a few lines:
(§1)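 GloSensor-22F cAMP biosensor in HEK293T cells co-expressing human D1, seeded in DMEM + 1% dialyzed FBS; next day GloSensor reagent equilibrated ≥15 min at room temperature in HBSS/20 mM HEPES pH 7.4, then drug added in HBSS/HEPES/0.1% BSA/0.01% ascorbic acid. Luminescence read after 15 min; normalized to dopamine maximum (100%); sigmoidal fit; maximum tested 10⁻⁴ M; ≥3 experiments in triplicate.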
(Changes in cAMP serve as a functional read-out for many G protein-coupled receptors.)

The target of experiment [3] is T1, D(1A) dopamine receptor. The experiment in a line: Agonist activity at recombinant human D1 receptor expressed in HEK29T cells assessed as induction of stimulatory G-protein-mediated cAMP accumulation measured after 15 mins by Glosensor-based FLIPR assay. The experiment is classed as functional, cell-based. In short, it runs like this: as §1
Experiment [4] deals with T1, D(1A) dopamine receptor. The experiment in a line: Agonist activity at recombinant C-terminal RLuc8-fused human D1 receptor expressed in HEK29T cells co-expressing N-terminal Venus-tagged beta-arrestin2 assessed as increase in beta-arrestin2 recruitment at 10^-4M measured after 15 mins in presence of coelenterazine H by BRET assay. The experiment is classed as cell-based.

The target of experiment [5] is T1, D(1A) dopamine receptor. Put plainly: Agonist activity at recombinant C-terminal RLuc8-fused human D1 receptor expressed in HEK29T cells co-expressing N-terminal Venus-tagged beta-arrestin2 assessed as increase in beta-arrestin2 recruitment measured after 15 mins in presence of coelenterazine H by BRET assay. The experiment is classed as cell-based. The settings on record: read-out: EC50.

Activity calls are given as the source filed them. The calls are words filed in the database; no cut-off is given here.

T1 sequence (P21728 whole entry, the tested form may be a part): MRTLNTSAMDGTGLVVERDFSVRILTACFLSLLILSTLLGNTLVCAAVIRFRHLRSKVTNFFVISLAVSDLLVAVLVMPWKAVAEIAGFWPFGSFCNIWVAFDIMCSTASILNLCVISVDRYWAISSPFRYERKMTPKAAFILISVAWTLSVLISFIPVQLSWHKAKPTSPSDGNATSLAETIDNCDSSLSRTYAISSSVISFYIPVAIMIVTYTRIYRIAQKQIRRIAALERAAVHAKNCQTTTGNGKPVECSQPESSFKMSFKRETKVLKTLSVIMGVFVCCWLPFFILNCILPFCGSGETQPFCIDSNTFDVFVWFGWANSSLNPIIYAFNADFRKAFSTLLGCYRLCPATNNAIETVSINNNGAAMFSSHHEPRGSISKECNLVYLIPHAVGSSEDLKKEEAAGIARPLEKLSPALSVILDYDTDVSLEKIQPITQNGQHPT

Usually Emax stands for the size of the effect at its maximum, as opposed to the concentration needed. In general, EC50 refers to the concentration giving half of the maximal effect. `Cc1cc(Oc2nccc3occc23)ccc1-c1cncc(C(N)=O)c1`: at D(1A) dopamine receptor [1], the Emax entry was “inactive”. Moreover, the Emax at D(1A) dopamine receptor [2] stood at 59%. The EC50 at D(1A) dopamine receptor [3] stood at 1300 nM. Also, on D(1A) dopamine receptor [4], the outcome was inactive.
As for `FC(F)(F)c1cc(Oc2nccc3ccccc23)ccc1-c1cccc2nccn12`, the Emax entry at D(1A) dopamine receptor [1] was “inactive”. Further, the Emax at D(1A) dopamine receptor [2] is 61%. The EC50 on D(1A) dopamine receptor [3] was determined as 67 nM. The result on D(1A) dopamine receptor [4] was inactive.
As to `Cc1c(Oc2nccc3occc23)ccc(-c2cccc3nccn23)c1C`, the Emax entry on D(1A) dopamine receptor [1] was “inactive”. Besides, the Emax on D(1A) dopamine receptor [2] is 30%. Further, the EC50 on D(1A) dopamine receptor [3] was 110 nM. Further, the outcome at D(1A) dopamine receptor [4] was inactive.
In the case of `Cc1cc(Oc2nccc3ccccc23)ccc1-c1c(C)ncc2nccn12`, at D(1A) dopamine receptor [2], the Emax amounted to 82%. The EC50 is greater than 10 µM on D(1A) dopamine receptor [5] and 15 nM on D(1A) dopamine receptor [3].
The like results for `Cc1cc(Oc2ccccn2)ccc1-c1c(C)ncc2nccn12` were, in that order, 83%, greater than 10 µM and 120 nM.
For the compound `Cc1cc(Oc2nccc3occc23)ccc1-c1c(C)cnnc1C`, the Emax entry at D(1A) dopamine receptor [1] was “inactive”. Besides, the Emax on D(1A) dopamine receptor [2] came to 61%. Besides, the EC50 at D(1A) dopamine receptor [3] turned out to be 1.2 nM. On D(1A) dopamine receptor [4], the result was inactive.
Consider `Cc1cc(Oc2nccc3occ(C4CC4)c23)ccc1-c1c(C)ncc2nccn12`, for which, on D(1A) dopamine receptor [1], the Emax result is “inactive”. Moreover, the Emax at D(1A) dopamine receptor [2] came out at 67%. Besides, the EC50 on D(1A) dopamine receptor [3] came to 62 nM. For the same compound, the result at D(1A) dopamine receptor [4] was inactive.
Take `Cc1cc(Nc2nccc3occc23)ccc1-c1c(C)ncc2nccn12`: at D(1A) dopamine receptor [2], the Emax was found to be 98%. Further, the EC50 on D(1A) dopamine receptor [5] was greater than 10 µM; at D(1A) dopamine receptor [3], 16 nM.
Take `Cc1cc(N(CC2CC2)c2nccc3occc23)ccc1-c1c(C)ncc2nccn12`: the Emax result on D(1A) dopamine receptor [1] was “inactive”. On D(1A) dopamine receptor [2], the Emax worked out at 78%. Moreover, the EC50 on D(1A) dopamine receptor [3] worked out at 320 nM. In addition, the outcome at D(1A) dopamine receptor [4] was inactive.
On to `FC(F)(F)c1cc(Oc2nccn3cccc23)ccc1-c1cccc2nccn12`, for which the Emax entry at D(1A) dopamine receptor [1] was “inactive”. Further, the Emax at D(1A) dopamine receptor [2] was 78%. Also, the EC50 at D(1A) dopamine receptor [3] stood at 7.8 nM. The result at D(1A) dopamine receptor [4] was inactive.
Consider `COc1ccc(-c2ccc(Oc3nccc4occc34)cc2C)c(C)n1`, for which the Emax at D(1A) dopamine receptor [2] is 80%. Besides, the EC50 at D(1A) dopamine receptor [5] is greater than 10 µM; at D(1A) dopamine receptor [3], 77 nM.
Regarding `Cc1cc(Oc2nccc3[nH]ncc23)ccc1-c1c(C)ncc2nccn12`, the Emax at D(1A) dopamine receptor [2] worked out at 104%. The EC50 at D(1A) dopamine receptor [5] was greater than 10 µM; at D(1A) dopamine receptor [3], 1.8 nM.
In the case of `Cc1cc(Oc2nccn3ccnc23)ccc1-c1c(C)ncc2nccn12`, the Emax result at D(1A) dopamine receptor [1] is “inactive”. Also, the maximal response (Emax) on D(1A) dopamine receptor [2] is 85%. Also, the EC50 at D(1A) dopamine receptor [3] came to 260 nM. Also, the outcome at D(1A) dopamine receptor [4] was inactive.
Regarding `Cc1ncc2nccn2c1-c1ccc(Oc2nccc3occc23)c(C)c1C`, the Emax result at D(1A) dopamine receptor [1] is “inactive”. The Emax on D(1A) dopamine receptor [2] was found to be 54%. In addition, the EC50 on D(1A) dopamine receptor [3] amounted to 55 nM. Also, the result at D(1A) dopamine receptor [4] was inactive.
On to `Cc1cc(-c2cccc3nccn23)ccc1Oc1nccc2occc12`, for which the Emax result at D(1A) dopamine receptor [1] was “inactive”. For the same compound, the Emax on D(1A) dopamine receptor [2] was determined as 29%. Further, the EC50 on D(1A) dopamine receptor [3] worked out at 530 nM. The result at D(1A) dopamine receptor [4] was inactive.
For `CCOc1ncnc(C)c1-c1ccc(Oc2nccc3occc23)cc1C`, at D(1A) dopamine receptor [2], the Emax amounted to 67%. Also, the EC50 was greater than 10 µM on D(1A) dopamine receptor [5] and 12 nM at D(1A) dopamine receptor [3].
With `Cc1cc(Oc2cc(N3CCCCC3)ccn2)ccc1-c1c(C)ncc2nccn12`, the Emax entry at D(1A) dopamine receptor [1] was “inactive”. For the same compound, the Emax on D(1A) dopamine receptor [2] was 26%. Moreover, the EC50 at D(1A) dopamine receptor [3] is 640 nM. For the same compound, the outcome on D(1A) dopamine receptor [4] was inactive.
Consider `FC(F)(F)c1cc(Oc2nccc3occ(C4CC4)c23)ccc1-c1cccc2nccn12`, for which the Emax entry at D(1A) dopamine receptor [1] is “inactive”. In addition, the Emax on D(1A) dopamine receptor [2] was 83%. The EC50 on D(1A) dopamine receptor [3] amounted to 770 nM. The result on D(1A) dopamine receptor [4] was inactive.
In the case of `FC(F)(F)c1cc(Oc2ccccn2)ccc1-c1cccc2nccn12`, the Emax entry on D(1A) dopamine receptor [1] was “inactive”. Besides, the maximal response (Emax) on D(1A) dopamine receptor [2] came to 65%. Moreover, at D(1A) dopamine receptor [3], the EC50 is 270 nM. Besides, the result at D(1A) dopamine receptor [4] was inactive.
As to `COC(=O)c1cccn2c(-c3ccc(Oc4nccc5occc45)cc3C)cnc12`, the Emax result at D(1A) dopamine receptor [1] is “inactive”. In addition, the Emax at D(1A) dopamine receptor [2] is 44%. In addition, on D(1A) dopamine receptor [3], the EC50 came out at 1000 nM. Moreover, the result at D(1A) dopamine receptor [4] was inactive.
As for `Cc1cc(Oc2nccc3occc23)ccc1-c1ccc(C#N)cn1`, the Emax result at D(1A) dopamine receptor [1] is “inactive”. Besides, at D(1A) dopamine receptor [3], the EC50 is greater than 10000 nM. Moreover, the outcome at D(1A) dopamine receptor [4] was inactive.
Consider `Cc1cc(Oc2nccc3occc23)ccc1-c1nc(N)cnc1C`, for which, at D(1A) dopamine receptor [2], the Emax is 91%. Also, the EC50 on D(1A) dopamine receptor [5] is greater than 10 µM; on D(1A) dopamine receptor [3] it was 22 nM.
With `Fc1cc(-c2cccc3nccn23)cc(F)c1Oc1nccc2occc12`, the Emax on D(1A) dopamine receptor [2] was found to be 57%. In addition, the EC50 at D(1A) dopamine receptor [5] is greater than 10 µM; at D(1A) dopamine receptor [3], 190 nM.
For the compound `Cc1cc(-c2c(C)ncc3nccn23)ccc1Oc1nccc2occc12`, at D(1A) dopamine receptor [1], the Emax entry was “inactive”. The Emax on D(1A) dopamine receptor [2] amounted to 62%. Further, the EC50 at D(1A) dopamine receptor [3] was determined as 610 nM. Further, on D(1A) dopamine receptor [4], the result was inactive.
With `Cc1cc(N(c2nccc3occc23)C2CCCC2)ccc1-c1c(C)ncc2nccn12`, the Emax at D(1A) dopamine receptor [2] amounted to 68%. Moreover, the EC50 on D(1A) dopamine receptor [5] is greater than 10 µM; at D(1A) dopamine receptor [3] it was 1100 nM.
Take `Cc1cc(Oc2cccc3occc23)ccc1-c1c(C)ncc2nccn12`: the Emax entry at D(1A) dopamine receptor [1] was “inactive”. Also, the Emax at D(1A) dopamine receptor [2] is 69%. In addition, the EC50 at D(1A) dopamine receptor [3] was 79 nM. Also, the outcome on D(1A) dopamine receptor [4] was inactive.
Turning to `Cc1cc(Oc2nccc(O)c2C)ccc1-c1c(C)ncc2nccn12`, the Emax result at D(1A) dopamine receptor [1] is “inactive”. Further, the Emax at D(1A) dopamine receptor [2] worked out at 34%. Moreover, the EC50 on D(1A) dopamine receptor [3] was determined as 160 nM. The result at D(1A) dopamine receptor [4] was inactive.
Consider `FC(F)(F)c1cc(Oc2nccn3ccnc23)ccc1-c1cccc2nccn12`, for which the Emax result on D(1A) dopamine receptor [1] is “inactive”. Also, the Emax on D(1A) dopamine receptor [2] is 54%. Moreover, the EC50 at D(1A) dopamine receptor [3] came out at 180 nM. The outcome at D(1A) dopamine receptor [4] was inactive.
For `Cc1cc(N(c2nccc3occc23)C(C)C)ccc1-c1c(C)ncc2nccn12`, the Emax result at D(1A) dopamine receptor [1] was “inactive”. Besides, the Emax at D(1A) dopamine receptor [2] came to 67%. In addition, the EC50 on D(1A) dopamine receptor [3] was determined as 100 nM. For the same compound, the result at D(1A) dopamine receptor [4] was inactive.
Take `Cc1cc(N(C)c2nccc3occc23)ccc1-c1c(C)ncc2nccn12`: at D(1A) dopamine receptor [1], the Emax entry is “inactive”. For the same compound, the Emax on D(1A) dopamine receptor [2] stood at 79%. Also, the EC50 on D(1A) dopamine receptor [3] was 88 nM. Besides, the result at D(1A) dopamine receptor [4] was inactive.
For the compound `Cc1ncc2nccn2c1-c1cc(F)c(Oc2nccc3occc23)c(F)c1`, at D(1A) dopamine receptor [1], the Emax result was “inactive”. At D(1A) dopamine receptor [2], the Emax was 66%. For the same compound, the EC50 at D(1A) dopamine receptor [3] came out at 140 nM. In addition, at D(1A) dopamine receptor [4], the outcome was inactive.
As to `CCN(c1ccc(-c2c(C)ncc3nccn23)c(C)c1)c1nccc2occc12`, at D(1A) dopamine receptor [1], the Emax entry was “inactive”. Besides, on D(1A) dopamine receptor [2], the Emax came to 80%. In addition, the EC50 at D(1A) dopamine receptor [3] was determined as 36 nM. In addition, the outcome on D(1A) dopamine receptor [4] was inactive.
Turning to `Cc1cc(Oc2ncccc2Br)ccc1-c1c(C)ncc2nccn12`, at D(1A) dopamine receptor [1], the Emax entry was “inactive”. At D(1A) dopamine receptor [3], the EC50 is greater than 10000 nM. The result on D(1A) dopamine receptor [4] was inactive.
